Only some compounds are listed: those with a hit (about 3.7% of all), similar ones and a draw of the others.
OX1R antag-1: human HCRTR1 antagonism; O43613; CHO/OX1R cells, Fluo-8 calcium fluorescence, orexin A; inhibition, % at 5 µM; 330,000 compounds, 0.43% hits; AID 434989;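 active means inhibition above its plate's threshold, mean inhibition of all tested compounds on the plate plus 3 SD, cut at about 37% in these data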;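 further: 0% = orexin A challenge wells and 100% = SB-334867-A antagonist wells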
OX1R antag-2: antagonists of human orexin 1 receptor (OX1R); OX1R-expressing cells, FRET antagonist read-out; O43613; AID 485270; inhibition, % at 6.6 µM; 330,000 compounds, 1.8% hits; in the data active means inhibition mostly above about 38%, no sharp cut-off; inactive means mostly below about 40%;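 further: 0% = agonist challenge alone and 100% = reference antagonist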
GPR7 antagonist: antagonists of human GPR7 (neuropeptides B/W receptor 1). P48145. GPR7-expressing cells, fluorescence antagonist assay. inhibition, % at 4.4 µM. 290,000 compounds, 1.1% hits; in the data active means inhibition above about 16%, passing the limit was not always enough;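 further: cells stimulated with the agonist NPW; 0% = agonist with vehicle and 100% = vehicle without agonist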
Target sequence (P48145 whole entry, looked up): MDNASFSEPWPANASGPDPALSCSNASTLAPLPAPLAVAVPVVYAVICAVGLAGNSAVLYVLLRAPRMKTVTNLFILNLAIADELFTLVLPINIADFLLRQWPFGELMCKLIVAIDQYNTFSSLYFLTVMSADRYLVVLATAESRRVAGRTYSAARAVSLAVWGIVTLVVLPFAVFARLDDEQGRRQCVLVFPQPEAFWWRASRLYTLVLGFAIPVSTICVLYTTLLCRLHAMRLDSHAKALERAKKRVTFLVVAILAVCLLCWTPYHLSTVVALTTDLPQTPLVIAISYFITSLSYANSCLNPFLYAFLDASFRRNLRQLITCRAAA
CHO parental Ca: counter-screen for OX1R antagonists: effect in parental CHO cells. 330,000 compounds, 0.63% hits. inhibition, % at 5.6 µM. parental CHO-K1, ATP-induced calcium, Fluo-8 fluorescence;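 active means inhibition above that plate's mean sample inhibition plus 3 SD, cut at about 26% in these data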;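 further: 0% = ATP-challenged DMSO wells and 100% = DMSO wells without ATP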
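material = parental CHO cells | also added = ATP as calcium-mobilizing challenge | dosing = single point at 5.6 µM | detection = intracellular calcium via Fluo-8 no-wash fluorescent dye | read-out = % inhibition | benchmarks = low control ATP plus DMSO, high control DMSO only | repeats = one well per compound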
EP2 antag: blocks the human prostaglandin E2 receptor EP2. AID 1422. 260,000 compounds, 0.52% hits. C6 glioma cells expressing human EP2, cAMP TR-FRET; cells stimulated with saturating PGE2. inhibition, % at 25 µM;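 active means percent inhibition above 40 after rounding to a whole number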;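 further: rat C6 glioma host cells with rolipram phosphodiesterase inhibitor present; the protocol text gives 20 µM as final concentration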
Target sequence (P43116 whole entry, looked up): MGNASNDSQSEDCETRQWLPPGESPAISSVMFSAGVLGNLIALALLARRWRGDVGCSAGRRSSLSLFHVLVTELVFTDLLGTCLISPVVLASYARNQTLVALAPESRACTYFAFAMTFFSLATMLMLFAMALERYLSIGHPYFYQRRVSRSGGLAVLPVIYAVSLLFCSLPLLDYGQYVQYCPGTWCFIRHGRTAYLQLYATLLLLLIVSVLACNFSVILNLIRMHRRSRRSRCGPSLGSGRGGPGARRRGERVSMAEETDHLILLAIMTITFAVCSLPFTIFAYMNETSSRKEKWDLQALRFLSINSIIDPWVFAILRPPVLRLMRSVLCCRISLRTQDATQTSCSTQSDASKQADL
EP2 modulator: EP2 receptor (human) modulation. EP2-expressing cells, cAMP HTRF FRET, PGE2 co-stimulation. AID 940. induction, % at 25 µM. 260,000 compounds, 0.83% hits;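 active means compounds whose cAMP rise, as percent of the full-agonist control response, exceeds 60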;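 further: rat C6 glioma line stably carrying human EP2 under a CMV promoter; the protocol text gives 20 µM as final concentration; 100% = response of wells given 1 µM PGE2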
The depositor's hits bear a star; nt = not tested or not shown.

SMILES	OX1R antag-1	OX1R antag-2	GPR7 antagonist	CHO parental Ca	EP2 antag	EP2 modulator
COc1cc(C(=S)N2CCOCC2)ccc1OC(=O)c1ccc([N+](=O)[O-])cc1[N+](=O)[O-]	-1.6	29.2	10.8	0.4	nt	nt
Oc1c(I)cc(Cl)c2cccnc12	48.8*	61.4*	-5.4	41.2*	6.0	42.1
COc1cccc(=O)c2c(C)oc(C)c12	-13.6	30.4	19.4*	-18.0	11.2	1.3
CCN(CC)C(=O)Cn1cc(C(=O)C(=O)NCCc2c[nH]c3ccccc23)c2ccccc21	5.9	46.3*	0.3	-6.2	nt	nt
CCCC[N+](C)(C)CCC(=O)NC(C)(C)CS(=O)(=O)[O-]	-9.2	5.9	-1.7	9.3	7.6	10.5
CCN1CCN(C(=S)NCC2CCCO2)CC1 (stereo unspecified)	-2.7	7.8	-14.3	0.0	2.4	26.6
O=C(COC(=O)c1c(F)cccc1F)Nc1ccc(N2CCCCC2)cc1	9.7	0.8	nt	2.3	nt	nt
COc1ccc(/C=C(\C#N)c2nc3ccccc3[nH]2)cc1O	nt	nt	4.7	nt	nt	nt
O=C(Nc1nc2cc3c(cc2s1)OCCO3)c1cccs1	12.0	65.6*	-25.1	7.4	13.8	-20.8
CCNc1nc2c(c(=O)n(C)c(=O)n2C)n1Cc1ccc(Cl)cc1	-12.5	16.3	4.6	36.3*	nt	nt
Nc1cc2c(nc3c4ccccc4c(N)cc3[n+]2-c2cccc3ccccc23)c2ccccc12 (tested in a mixture with another compound)	nt	nt	nt	nt	54.4*	-9.3
COc1ccc2cc1Oc1ccc(cc1)C[C@H]1c3c(cc(OC)c4c3Oc3cc5c(cc3O4)CCN[C@H]5C2)CCN1C	nt	nt	nt	nt	46.9*	-0.8
CC(=O)c1c(C)[nH]c(C(=O)COc2cc(C)ccc2C(C)C)c1C	62.2*	84.4*	24.8*	74.1*	2.3	8.9
O=C1c2cccc3cc([N+](=O)[O-])cc(c23)C(=O)N1CC1CCCO1 (stereo unspecified)	-21.8	59.8*	-12.7	-4.3	7.1	12.6
Cc1nc(C(F)(F)F)c(C(=O)NC(=O)Nc2ccc(OC(F)(F)F)cc2)s1	-6.1	12.4	1.0	-11.4	7.3	-11.0
Cc1ccc(SCc2c(C(=O)N/N=C/c3ccoc3)nnn2-c2nonc2N)cc1	20.0	44.8*	-19.4	-18.7	nt	nt
O=[N+]([O-])c1cc(Cl)cc(C2=NCCN2)c1	-7.0	60.9*	-7.1	-4.6	6.5	27.6
CC(C)(C)n1c(O)c2ccc(C(=O)N=NC(=O)c3ccccc3)cc2c1O	-12.3	14.8	-9.4	-13.4	nt	nt
CCC(C)Sc1cccc(-c2nc3ccc(Cl)cn3c2NCc2ccccc2)c1 (stereo unspecified)	-22.4	44.1	nt	-16.6	nt	nt
COC(=O)c1ccccc1NC(=O)CCCn1nc(C)c2c(C)n(-c3ccccc3)nc2c1=O	-0.6	16.1	-1.5	-4.3	nt	nt
C=CCNC(=O)c1c(Br)cnn1-c1ccc(C)cc1	-28.8	12.1	18.4*	-0.3	4.5	-34.1
O=C(CSc1nnc2c3c4c(sc3nc(C3CC3)n12)CCCC4)c1ccc2c(c1)OCCO2	nt	nt	nt	nt	14.0	-28.3
CCCNC(=S)Nc1ccc(Nc2ccccc2)cc1	-0.8	10.9	-9.3	7.6	10.6	-22.6
Cn1ncc(Cl)c1C(=O)Nc1sc2c(c1C(N)=O)CCC2	12.7	76.2*	-11.2	-24.3	11.9	-25.5
O=S(=O)(CCc1nc2ccccc2o1)c1ccc2ccccc2c1	2.3	45.1*	-2.3	-11.7	14.4	-23.7
SMILES	OX1R antag-1	OX1R antag-2	GPR7 antagonist	CHO parental Ca	EP2 antag	EP2 modulator
CN(C)S(=O)(=O)c1ccc2c(c1)/C(=C/c1cc3c([nH]1)CCCC3)C(=O)N2	28.7	-2.7	nt	36.2*	18.5	-31.2
CC(=O)Oc1ccc(C2=NN(c3ccccc3)C(c3ccccc3)C2)cc1 (stereo unspecified)	-22.8	4.6	-13.2	-5.6	nt	nt
CC(=O)OC[C@]12CC[C@H]3[C@@](C)(CC[C@H]4C(C)(C)CCC[C@]34C)[C@@H]1C[C@H](C1=CC(=O)O[C@H]1OC(C)=O)O2	51.4*	-1.9	nt	45.6*	nt	nt
NNC(=O)c1ccc(COc2ccc3c(c2)CCC3)o1	-15.4	6.3	-12.8	-5.2	14.5	-4.2
O=c1cc(N2CCCCC2)nc2n1CCCS2	-2.2	0.1	-5.9	-14.3	6.7	15.7
CC(C)(C)[C@H]1COC(=O)[C@@H](Cc2ccc(F)cc2)C/C=C\C[C@@H](CC(=O)N[C@H](CO)Cc2ccccc2)C(=O)N1	-31.0	8.2	nt	-27.8	nt	nt
O=C(CN1CCC(c2ccncc2)CC1)Nc1nccs1	nt	nt	nt	nt	6.6	-103.4
CCn1c(Cc2cccc3ccccc23)nnc1SCC(=O)Nc1nccs1	22.7	70.8*	9.1	-4.5	11.0	13.3
O=C(CP(=O)(c1ccccc1)c1ccccc1)N1CCCCC1	-21.4	15.0	2.9	-17.4	6.8	9.8
COc1ccc([C@@H]2CC=C(C(=O)O)[C@H](c3ccc(Cl)cc3)N2S(=O)(=O)c2ccccc2C)cc1	-13.8	48.2*	nt	-26.4	nt	nt
COC(=O)c1cc2occc2n1Cc1nc(-c2cccc(Cl)c2)oc1C	-16.9	13.4	-9.9	-4.6	5.6	45.5
CCOc1cc(CN2CCc3c(nc(N4CCC(C)CC4)[nH]c3=O)C2)ccc1O	nt	nt	nt	nt	10.5	-16.6
CCN1CCN(c2nc(-c3cccnc3)nc3ccccc23)CC1	-14.7	9.2	-15.7	5.7	12.3	27.5
CCc1cccc(NC(=O)C2CCN(c3ncnc4sc(C)c(C)c34)CC2)c1	-12.3	14.6	nt	-16.5	nt	nt
Cc1cccc(C)c1NC(=O)C1(NC(=O)C2CCC(=O)N2)CCCCC1 (stereo unspecified)	-10.3	0.3	4.0	8.6	5.0	11.2
COc1ccccc1N(CC(=O)NCCSc1ccccn1)S(=O)(=O)c1ccccc1	-15.1	51.1*	-11.4	-26.7	nt	nt
C=CCn1c(SCc2nc(N)nc(N3CCCCC3)n2)nnc1-c1ccco1	-12.5	15.5	-5.4	-11.1	12.6	-7.7
Fc1ccccc1C1c2cccn2CCN1C(=S)Nc1ccc(Br)cc1 (stereo unspecified)	-17.8	27.2	-1.3	-9.2	7.2	-11.0
O=C1/C(=C/c2cccc(Br)c2)SC(=S)N1CCC(=O)N(CCO)c1ccccc1	-19.0	0.2	-15.9	38.5*	nt	nt
CCC(=O)Nc1c2c(nn1-c1ccc(C)cc1C)CSC2	-11.2	8.1	-1.5	-8.6	9.1	25.2
COc1cccc([C@@H]2CC=C(C(=O)O)[C@H](c3cccc(Cl)c3)N2S(=O)(=O)c2ccc(C)cc2)c1	9.1	68.6*	nt	-17.4	nt	nt
CCn1c(SCc2cccc(F)c2)nnc1-c1cccnc1	5.3	0.9	18.6*	2.9	3.3	-11.8
COc1ccc(NS(=O)(=O)c2ccc(-c3coc(C)n3)cc2)cc1OC	38.9	26.9	18.3	50.3*	nt	nt
O=c1cc(/C=C/c2ccccc2)oc2c1ccc1ccccc12	-25.5	56.1*	-7.8	-26.3	2.6	24.8
Cc1ccc(OCc2nnc(SCC(=O)N3CCCCC3C)n2C)cc1 (stereo unspecified)	nt	nt	nt	nt	14.4	0.2
O=C(Nc1cc2c3c(c1)CC(=O)N3CCC2)c1ccc(F)cc1	-17.1	11.5	nt	-9.1	nt	nt
COc1cc(/C=C2\CC/C(=C\c3cc(OC)c(O)c(OC)c3)C2=O)cc(OC)c1O	12.6	89.9*	-11.0	-21.2	4.3	8.4

Screening data from PubChem.
